From ChEMBL document CHEMBL1629494, “New amino acid esters of salicylanilides active against MDR-TB and other microbes” (Eur J Med Chem, 2010)
Converted amounts (≈) assume the structure as drawn.

Columns and labels:
Assay type in all cases: functional
Lichtheimia corymbifera [1] = assay: Antifungal activity against Absidia corymbifera 272 after 24 hrs by broth microdilution method; settings: Lichtheimia corymbifera, 272, 24 h
Klebsiella pneumoniae [2] = assay: Antibacterial activity against Klebsiella pneumoniae D11750/08 after 48 hrs by broth microdilution method; settings: D11750/08, 48 h
Outline: (§1)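 Broth microdilution following […], with twofold compound dilutions in Mueller-Hinton bouillon. Incubated 24 and 48 h at 35 °C in the dark in a humid atmosphere. MIC (IC80) was taken as ≥80% growth reduction versus control, read visually and photometrically.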

Mycobacterium kansasii [3] = assay: Antimycobacterial activity against Mycobacterium kansasii 235/80 after 21 days by micromethod; settings: 235/80, 504 h
Outline: (§2)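 Micromethod in Sula semisynthetic medium, with compounds added as DMSO solutions at 1000, 500, 250, 125, 62, 32, 16, 8, 4, 2, 1, 0.5, 0.25. Inoculum dilutions: H37Rv 10^-3; M. avium 330/88 10^-5; M. kansasii 235/80 10^-4; M. kansasii 6509/96 10^-5. Incubated at 37 °C, read at 14 and 21 days, and at 7 days for M. kansasii. MIC was the lowest concentration inhibiting growth.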

Mycobacterium kansasii [4] = assay: Antimycobacterial activity against Mycobacterium kansasii 6509/96 after 7 days by micromethod; settings: 6509/96, 168 h; outline: as §2
Candida tropicalis [5] = assay: Antifungal activity against Candida tropicalis 156 after 48 hrs by broth microdilution method; settings: Candida tropicalis, 156, 48 h
Mycobacterium kansasii [6] = assay: Antimycobacterial activity against Mycobacterium kansasii 235/80 after 7 days by micromethod; settings: 235/80, 168 h; outline: as §2
Mycobacterium kansasii [7] = assay: Antimycobacterial activity against Mycobacterium kansasii 6509/96 after 14 days by micromethod; settings: 6509/96, 336 h; outline: as §2
Escherichia coli [8] = assay: Antibacterial activity against Escherichia coli CCM 4517 after 48 hrs by broth microdilution method; settings: CCM 4517, 48 h; outline: as §1
Candida albicans [9] = assay: Antifungal activity against Candida albicans ATCC 44859 after 24 hrs by broth microdilution method; settings: ATCC 44859, 24 h
Klebsiella pneumoniae [10] = assay: Antibacterial activity against Klebsiella pneumoniae D11750/08 after 24 hrs by broth microdilution method; settings: D11750/08, 24 h; outline: as §1
Candida albicans [11] = assay: Antifungal activity against Candida albicans ATCC 44859 after 48 hrs by broth microdilution method; settings: ATCC 44859, 48 h
Aspergillus fumigatus [12] = assay: Antifungal activity against Aspergillus fumigatus 231 after 48 hrs by broth microdilution method; settings: Aspergillus fumigatus, 231, 48 h
Staphylococcus aureus [13] = assay: Antibacterial activity against Staphylococcus aureus CCM 4516/08 after 48 hrs by broth microdilution method; settings: CCM 4516/08, 48 h; outline: as §1
[14] = tested on: Mycobacterium tuberculosis; assay: Antimycobacterial activity against Mycobacterium tuberculosis H37Rv 331/88 after 21 days by micromethod; settings: H37Rv 331/88, 504 h; outline: as §2
Staphylococcus aureus [15] = assay: Antibacterial activity against methicillin-resistant Staphylococcus aureus H5996/08 after 24 hrs by broth microdilution method; settings: H5996/08, 24 h; outline: as §1
Escherichia coli [16] = assay: Antibacterial activity against Escherichia coli CCM 4517 after 24 hrs by broth microdilution method; settings: CCM 4517, 24 h; outline: as §1
Mycobacterium avium [17] = assay: Antimycobacterial activity against multidrug-resistant Mycobacterium avium 330/88 after 14 days by micromethod; settings: 330/88, 336 h; outline: as §2
Staphylococcus aureus [18] = assay: Antibacterial activity against methicillin-resistant Staphylococcus aureus H5996/08 after 48 hrs by broth microdilution method; settings: H5996/08, 48 h; outline: as §1
Nakaseomyces glabratus [19] = assay: Antifungal activity against Candida glabrata 20/I after 24 hrs by broth microdilution method
Trichosporon beigelii [20] = assay: Antifungal activity against Trichosporon beigelii 1188 after 48 hrs by broth microdilution method; settings: Trichosporon beigelii, 1188, 48 h
Enterococcus sp. [21] = assay: Antibacterial activity against Enterococcus sp. J14365/08 after 24 hrs by broth microdilution method; settings: J14365/08, 24 h; outline: as §1
Staphylococcus aureus [22] = assay: Antibacterial activity against Staphylococcus aureus CCM 4516/08 after 24 hrs by broth microdilution method; settings: CCM 4516/08, 24 h; outline: as §1
[23] = tested on: Staphylococcus epidermidis; assay: Antibacterial activity against Staphylococcus epidermidis H6966/08 after 48 hrs by broth microdilution method; settings: H6966/08, 48 h; outline: as §1
Mycobacterium kansasii [24] = assay: Antimycobacterial activity against Mycobacterium kansasii
Mycobacterium avium [25] = assay: Antimycobacterial activity against Mycobacterium avium
Mycobacterium avium [26] = assay: Antimycobacterial activity against multidrug-resistant Mycobacterium avium 330/88 after 21 days by micromethod; settings: 330/88, 504 h; outline: as §2
[27] = tested on: Staphylococcus epidermidis; assay: Antibacterial activity against Staphylococcus epidermidis H6966/08 after 24 hrs by broth microdilution method; settings: H6966/08, 24 h; outline: as §1
[28] = tested on: Mycobacterium tuberculosis; assay: Antimycobacterial activity against drug-sensitive Mycobacterium tuberculosis
Enterococcus sp. [29] = assay: Antibacterial activity against Enterococcus sp. J14365/08 after 48 hrs by broth microdilution method; settings: J14365/08, 48 h; outline: as §1
Mycobacterium kansasii [30] = assay: Antimycobacterial activity against Mycobacterium kansasii 235/80 after 14 days by micromethod; settings: 235/80, 336 h; outline: as §2
[31] = tested on: Mycobacterium tuberculosis; assay: Antimycobacterial activity against Mycobacterium tuberculosis H37Rv 331/88 after 14 days by micromethod; settings: H37Rv 331/88, 336 h; outline: as §2
[32] = tested on: Trichophyton mentagrophytes; assay: Antifungal activity against Trichophyton mentagrophytes after 24 hrs by broth microdilution method
Aspergillus fumigatus [33] = assay: Antifungal activity against Aspergillus fumigatus 231 after 24 hrs by broth microdilution method; settings: Aspergillus fumigatus, 231, 24 h
Pichia kudriavzevii [34] = assay: Antifungal activity against Candida krusei E28 after 48 hrs by broth microdilution method; settings: E28, 48 h
Pichia kudriavzevii [35] = assay: Antifungal activity against Candida krusei E28 after 24 hrs by broth microdilution method; settings: E28, 24 h
Candida tropicalis [36] = assay: Antifungal activity against Candida tropicalis 156 after 24 hrs by broth microdilution method; settings: Candida tropicalis, 156, 24 h
Mycobacterium kansasii [37] = assay: Antimycobacterial activity against Mycobacterium kansasii 6509/96 after 21 days by micromethod; settings: 6509/96, 504 h; outline: as §2
Lichtheimia corymbifera [38] = assay: Antifungal activity against Absidia corymbifera 272 after 48 hrs by broth microdilution method; settings: Lichtheimia corymbifera, 272, 48 h
Trichosporon beigelii [39] = assay: Antifungal activity against Trichosporon beigelii 1188 after 24 hrs by broth microdilution method; settings: Trichosporon beigelii, 1188, 24 h
Nakaseomyces glabratus [40] = assay: Antifungal activity against Candida glabrata 20/I after 48 hrs by broth microdilution method
[41] = tested on: Trichophyton mentagrophytes; assay: Antifungal activity against Trichophyton mentagrophytes after 48 hrs by broth microdilution method

SMILES: CC(=O)N[C@@H](Cc1ccccc1)C(=O)Oc1cc(Cl)ccc1C(=O)Nc1ccc(Br)cc1
- MIC (Lichtheimia corymbifera [1]): 15.6 µM (≈ 8.06 µg/mL)
- MIC (Klebsiella pneumoniae [2]): > 125 µM
- MIC (Mycobacterium kansasii [3]): 4 µM (≈ 2.06 µg/mL)
- MIC (Mycobacterium kansasii [4]): 4 µM (≈ 2.06 µg/mL)
- MIC (Candida tropicalis [5]): > 125 µM
- MIC (Mycobacterium kansasii [6]): 2 µM (≈ 1.03 µg/mL)
- MIC (Mycobacterium kansasii [7]): 4 µM (≈ 2.06 µg/mL)
- MIC (Escherichia coli [8]): 125 µM (≈ 64.5 µg/mL)
- MIC (Candida albicans [9]): > 125 µM
- MIC (Klebsiella pneumoniae [10]): > 125 µM
- MIC (Candida albicans [11]): > 125 µM
- MIC (Aspergillus fumigatus [12]): > 125 µM
- MIC (Staphylococcus aureus [13]): 1.95 µM (≈ 1.01 µg/mL)
- MIC [14]: 4 µM (≈ 2.06 µg/mL)
- MIC (Staphylococcus aureus [15]): 0.98 µM (≈ 0.505 µg/mL)
- MIC (Escherichia coli [16]): 15.6 µM (≈ 8.06 µg/mL)
- MIC (Mycobacterium avium [17]): 4 µM (≈ 2.06 µg/mL)
- MIC (Staphylococcus aureus [18]): 7.81 µM (≈ 4.03 µg/mL)
- MIC (Nakaseomyces glabratus [19]): > 125 µM
- MIC (Trichosporon beigelii [20]): 62.5 µM (≈ 32.2 µg/mL)
- MIC (Enterococcus sp. [21]): 7.81 µM (≈ 4.03 µg/mL)
- MIC (Staphylococcus aureus [22]): 0.98 µM (≈ 0.505 µg/mL)
- MIC [23]: 1.95 µM (≈ 1.01 µg/mL)
- MIC (Mycobacterium kansasii [24]): 1 µM (≈ 0.516 µg/mL)
- MIC (Mycobacterium avium [25]): 1 µM (≈ 0.516 µg/mL)
- MIC (Mycobacterium avium [26]): 8 µM (≈ 4.13 µg/mL)
- MIC [27]: 0.98 µM (≈ 0.505 µg/mL)
- MIC [28]: 1 µM (≈ 0.516 µg/mL)
- MIC (Enterococcus sp. [29]): 125 µM (≈ 64.5 µg/mL)
- MIC (Mycobacterium kansasii [30]): 4 µM (≈ 2.06 µg/mL)
- MIC [31]: 2 µM (≈ 1.03 µg/mL)
- MIC [32]: 7.81 µM (≈ 4.03 µg/mL)
- MIC (Aspergillus fumigatus [33]): 62.5 µM (≈ 32.2 µg/mL)
- MIC (Pichia kudriavzevii [34]): > 125 µM
- MIC (Pichia kudriavzevii [35]): > 125 µM
- MIC (Candida tropicalis [36]): > 125 µM
- MIC (Mycobacterium kansasii [37]): 8 µM (≈ 4.13 µg/mL)
- MIC (Lichtheimia corymbifera [38]): 62.5 µM (≈ 32.2 µg/mL)
- MIC (Trichosporon beigelii [39]): 15.6 µM (≈ 8.06 µg/mL)
- MIC (Nakaseomyces glabratus [40]): > 125 µM
- MIC [41]: 15.6 µM (≈ 8.06 µg/mL)

SMILES: Nc1ccc(C(=O)O)c(O)c1 [AMINOSALICYLIC ACID]
- MIC (Mycobacterium kansasii [3]): > 1000 µM
- MIC (Mycobacterium kansasii [4]): 32 µM (≈ 4.9 µg/mL)
- MIC (Mycobacterium kansasii [6]): 125 µM (≈ 19.1 µg/mL)
- MIC (Mycobacterium kansasii [7]): 125 µM (≈ 19.1 µg/mL)
- MIC [14]: 62.5 µM (≈ 9.57 µg/mL)
- MIC (Mycobacterium avium [17]): 32 µM (≈ 4.9 µg/mL)
- MIC (Mycobacterium avium [26]): 125 µM (≈ 19.1 µg/mL)
- MIC (Mycobacterium kansasii [30]): 1000 µM (≈ 153 µg/mL)
- MIC [31]: 62.5 µM (≈ 9.57 µg/mL)
- MIC (Mycobacterium kansasii [37]): 500 µM (≈ 76.6 µg/mL)
